From ChEMBL document CHEMBL1130209, “A novel series of 2,5-substituted tryptamine derivatives as vascular 5HT1B/1D receptor antagonists” (J Med Chem, 1997) come the findings set out here.

Data set [1] can be described thus: The dissociation equilibrium constant (pKB=-log KB) of compound was determined against the Muscarinic acetylcholine receptor M3 in the guinea pig trachea. As to conditions: Cavia porcellus.
Data set [2] has as its target T1, Adrenergic receptor alpha-2 (Rattus norvegicus, UniProt P22086+P19328+P22909).
T1 sequence (P22086 whole entry): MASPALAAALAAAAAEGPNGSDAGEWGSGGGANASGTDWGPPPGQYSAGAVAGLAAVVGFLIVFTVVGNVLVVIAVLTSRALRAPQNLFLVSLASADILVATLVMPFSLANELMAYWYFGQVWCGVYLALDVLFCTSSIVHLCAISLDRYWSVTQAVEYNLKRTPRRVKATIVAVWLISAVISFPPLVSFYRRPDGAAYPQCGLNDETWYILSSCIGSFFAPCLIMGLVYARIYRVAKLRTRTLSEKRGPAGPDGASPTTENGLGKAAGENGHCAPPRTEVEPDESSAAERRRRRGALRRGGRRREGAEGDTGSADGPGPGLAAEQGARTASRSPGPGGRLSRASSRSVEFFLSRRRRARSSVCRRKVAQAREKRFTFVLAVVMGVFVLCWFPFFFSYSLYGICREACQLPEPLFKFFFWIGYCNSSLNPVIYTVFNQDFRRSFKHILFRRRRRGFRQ
T1 sequence (P19328 whole entry): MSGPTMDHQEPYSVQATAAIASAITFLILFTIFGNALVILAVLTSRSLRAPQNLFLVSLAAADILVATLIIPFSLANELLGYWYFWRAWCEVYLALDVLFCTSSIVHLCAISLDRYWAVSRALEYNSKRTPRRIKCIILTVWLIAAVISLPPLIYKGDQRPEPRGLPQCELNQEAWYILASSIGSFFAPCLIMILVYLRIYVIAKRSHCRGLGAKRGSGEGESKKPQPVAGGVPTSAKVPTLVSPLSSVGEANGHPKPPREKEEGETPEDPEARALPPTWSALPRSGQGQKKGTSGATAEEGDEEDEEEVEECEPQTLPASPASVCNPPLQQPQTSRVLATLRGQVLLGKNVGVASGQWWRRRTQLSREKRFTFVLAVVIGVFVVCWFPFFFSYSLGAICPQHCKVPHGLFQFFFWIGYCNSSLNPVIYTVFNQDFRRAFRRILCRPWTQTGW
T1 sequence (P22909 whole entry): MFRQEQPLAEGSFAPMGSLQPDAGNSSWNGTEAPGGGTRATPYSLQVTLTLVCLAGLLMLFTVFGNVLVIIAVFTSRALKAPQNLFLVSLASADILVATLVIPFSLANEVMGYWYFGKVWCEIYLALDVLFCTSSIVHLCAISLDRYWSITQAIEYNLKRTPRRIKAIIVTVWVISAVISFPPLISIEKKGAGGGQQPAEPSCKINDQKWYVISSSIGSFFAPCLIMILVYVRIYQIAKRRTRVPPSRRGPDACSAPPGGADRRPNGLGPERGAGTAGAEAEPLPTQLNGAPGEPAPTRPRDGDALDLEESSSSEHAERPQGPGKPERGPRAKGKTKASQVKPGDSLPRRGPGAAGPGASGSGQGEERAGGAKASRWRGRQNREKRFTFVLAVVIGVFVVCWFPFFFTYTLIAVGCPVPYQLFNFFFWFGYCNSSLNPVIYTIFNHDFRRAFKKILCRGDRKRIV
Nature of the data set: Affinity pKi for Alpha-2 adrenergic receptor was measured in rat cortex homogenates. It is filed as tissue-based. In short, it runs like this:
(§1)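 Competition binding with rat cortex homogenate: radioligand near its KD plus a wide range of test drug concentrations in duplicate, 30 min at 27 °C. Buffer 50 mM TRIS-HCl, 5 mM CaCl₂, 0.1% (w/v) ascorbate, 10 mM pargyline. Nonspecific binding defined with excess cold 5HT. Rapid filtration with ice-cold buffer wash, liquid scintillation count. pKi is the mean of at least three estimates.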

Data set [3] has as its target Adrenergic receptor alpha-2 (Homo sapiens) (UniProt P08913+P18825+P18089). The data set is described as follows: The dissociation equilibrium constant (pKB=-log KB) of compound was determined against the Alpha-2 adrenergic receptor. It is filed as protein assay. As to conditions: Oryctolagus cuniculus.
In data set [4] the target is Histamine H1 receptor (Homo sapiens) (UniProt P35367). Nature of the data set: The dissociation equilibrium constant (pKB=-log KB) of compound was determined against the Histamine H1 receptor in the rabbit thoracic aorta. It is filed as tissue-based. As to conditions: Oryctolagus cuniculus, target entry is the homologue from another species.
A short description of data set [5]: Half life of compound was determined in rat plasma. It counts as ADME, organism-based.
In data set [6] the target is 5-hydroxytryptamine receptor 2A (Rattus norvegicus, UniProt P14842). Nature of the data set: Affinity pKi for 5-hydroxytryptamine 2A receptor was measured in rat cortex homogenates. It is filed as tissue-based. An outline of the steps: as §1
The target of data set [7] is 5-hydroxytryptamine receptor 2A (Homo sapiens) (UniProt P28223). Nature of the data set: Dissociation equilibrium constant against the vascular 5-hydroxytryptamine 2A receptor in the rabbit […] aorta. It counts as tissue-based. Particulars: Oryctolagus cuniculus, target entry is the homologue from another species.
The nature of data set [8]: Half life of compound was determined in mouse plasma. It counts as ADME, organism-based.
The target in data set [9] is Adrenergic receptor beta (Rattus norvegicus, UniProt P18090+P10608+P26255). The data set is described as follows: Affinity pKi for Beta adrenergic receptor was measured in rat cortex homogenates. An outline of the steps: as §1

Sequence of Histamine H1 receptor (Homo sapiens) (P35367 whole entry): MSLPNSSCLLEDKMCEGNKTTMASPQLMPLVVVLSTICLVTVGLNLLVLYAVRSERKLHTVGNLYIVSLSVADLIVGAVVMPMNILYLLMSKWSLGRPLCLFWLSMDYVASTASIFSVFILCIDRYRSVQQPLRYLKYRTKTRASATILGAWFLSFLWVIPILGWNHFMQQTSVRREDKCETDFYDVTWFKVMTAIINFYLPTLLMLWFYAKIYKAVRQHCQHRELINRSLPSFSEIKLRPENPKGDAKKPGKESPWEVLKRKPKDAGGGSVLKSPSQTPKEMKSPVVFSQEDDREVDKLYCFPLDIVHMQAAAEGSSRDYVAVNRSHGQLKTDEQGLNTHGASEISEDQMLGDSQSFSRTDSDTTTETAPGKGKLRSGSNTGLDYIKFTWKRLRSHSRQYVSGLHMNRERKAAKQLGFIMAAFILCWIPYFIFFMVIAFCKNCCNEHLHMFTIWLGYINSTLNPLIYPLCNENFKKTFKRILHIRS
Sequence of 5-hydroxytryptamine receptor 2A (Homo sapiens) (P28223 whole entry): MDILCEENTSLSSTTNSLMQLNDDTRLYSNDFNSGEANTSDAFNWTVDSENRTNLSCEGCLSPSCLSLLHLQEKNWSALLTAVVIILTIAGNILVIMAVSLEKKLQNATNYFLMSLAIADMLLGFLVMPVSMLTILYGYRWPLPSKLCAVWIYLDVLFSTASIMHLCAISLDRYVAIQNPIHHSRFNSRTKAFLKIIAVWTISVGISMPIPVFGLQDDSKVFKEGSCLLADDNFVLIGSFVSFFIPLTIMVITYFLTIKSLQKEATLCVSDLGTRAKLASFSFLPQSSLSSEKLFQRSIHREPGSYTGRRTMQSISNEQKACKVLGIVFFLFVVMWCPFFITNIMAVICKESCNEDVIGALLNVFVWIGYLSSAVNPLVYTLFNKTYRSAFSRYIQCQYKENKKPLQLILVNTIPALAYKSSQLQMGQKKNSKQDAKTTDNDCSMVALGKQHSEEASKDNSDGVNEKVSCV
Sequence of 5-hydroxytryptamine receptor 2A (P14842 whole entry): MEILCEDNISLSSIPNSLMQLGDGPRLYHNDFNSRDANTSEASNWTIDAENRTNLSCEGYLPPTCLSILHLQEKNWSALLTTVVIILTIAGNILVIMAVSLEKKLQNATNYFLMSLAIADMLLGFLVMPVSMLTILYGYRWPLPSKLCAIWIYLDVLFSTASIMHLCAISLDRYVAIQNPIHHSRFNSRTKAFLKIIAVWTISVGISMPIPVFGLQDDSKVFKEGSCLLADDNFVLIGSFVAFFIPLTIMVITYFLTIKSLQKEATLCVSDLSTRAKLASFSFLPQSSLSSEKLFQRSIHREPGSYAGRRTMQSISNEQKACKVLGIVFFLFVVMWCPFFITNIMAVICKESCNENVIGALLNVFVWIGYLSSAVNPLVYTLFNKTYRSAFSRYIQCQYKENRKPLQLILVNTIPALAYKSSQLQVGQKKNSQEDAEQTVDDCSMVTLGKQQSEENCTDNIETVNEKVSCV

Consider `CCOC(=O)c1[nH]c2ccc(CCN3C(=O)CNC3=O)cc2c1CCN(C)C`, for which the pKB is < 5 in [1], < 5 in data set [3], < 5 in data set [4] and 5.8 in data set [7]. For the same molecule, the entries for the “Log Ki” value in [2] and in data set [9] were -5.25 and -4.34, respectively. Besides, the values for the half-life in data set [5] and in data set [8] were 15 min and 12 min, respectively. For the same molecule, in data set [6], the affinity corresponds to a Ki of 7.94 µM.

Usually pKB stands for −log10 of the KB, conventionally taken in molar units. Low values mean a high KB, high ones a low KB. What is called half-life is how long it takes for the measured level to halve. Read a low half-life as rapid decline. As usually defined, the Ki is the dissociation constant of the complex between target and ligand, obtained from inhibition or displacement. Read a high Ki as lower affinity.
